Laboratory results taken from ChEMBL document CHEMBL1152631, “Design, synthesis, and preliminary studies of the activity of novel derivatives of N-cinnamoyl-L-aspartic acid as inhibitors of aminopeptidase N/CD13” (Bioorg Med Chem, 2009).

Experiments:
Aminopeptidase N = biological target: T1, Aminopeptidase N (Sus scrofa, UniProt P15145); assay: Inhibition of porcine kidney microsome APN assessed as L-Leu-p-nitroanilide hydrolysis
T1 sequence (P15145 whole entry): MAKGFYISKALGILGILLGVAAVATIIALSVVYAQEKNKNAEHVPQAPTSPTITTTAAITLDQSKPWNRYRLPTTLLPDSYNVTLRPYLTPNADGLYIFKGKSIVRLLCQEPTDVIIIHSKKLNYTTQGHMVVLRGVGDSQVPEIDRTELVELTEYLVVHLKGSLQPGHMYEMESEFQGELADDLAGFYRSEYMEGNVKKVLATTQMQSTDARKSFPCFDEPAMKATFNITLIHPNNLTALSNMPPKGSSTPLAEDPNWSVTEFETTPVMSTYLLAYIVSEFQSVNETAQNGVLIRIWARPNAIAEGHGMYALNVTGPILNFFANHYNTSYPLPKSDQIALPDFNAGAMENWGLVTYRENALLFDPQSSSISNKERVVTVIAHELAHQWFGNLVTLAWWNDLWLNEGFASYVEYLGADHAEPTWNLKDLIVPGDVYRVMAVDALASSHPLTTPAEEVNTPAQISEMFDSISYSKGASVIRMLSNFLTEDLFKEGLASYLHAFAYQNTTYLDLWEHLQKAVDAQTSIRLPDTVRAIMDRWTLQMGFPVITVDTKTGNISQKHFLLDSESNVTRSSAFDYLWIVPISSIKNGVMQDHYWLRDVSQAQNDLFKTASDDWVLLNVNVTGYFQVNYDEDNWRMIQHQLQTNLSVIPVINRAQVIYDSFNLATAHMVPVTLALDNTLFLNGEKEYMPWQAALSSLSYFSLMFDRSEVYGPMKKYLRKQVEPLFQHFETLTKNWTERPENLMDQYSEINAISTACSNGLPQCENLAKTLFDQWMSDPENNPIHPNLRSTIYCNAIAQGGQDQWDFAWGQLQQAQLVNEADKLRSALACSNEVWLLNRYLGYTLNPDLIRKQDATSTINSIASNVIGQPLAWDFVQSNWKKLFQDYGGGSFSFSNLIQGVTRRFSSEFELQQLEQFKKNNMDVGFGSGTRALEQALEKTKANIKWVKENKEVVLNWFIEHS
Outline: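 Porcine kidney microsomal aminopeptidase, 4 mg/ml final, in PBS pH 7.2 at 37 °C. Inhibitor solutions made in assay buffer and adjusted to pH 7.5, preincubated with enzyme 30 min at room temperature.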

[1] = biological target: 72 kDa type IV collagenase (Homo sapiens, UniProt P08253); assay: Inhibition of MMP2
72 kDa type IV collagenase, sequence (P08253 whole entry): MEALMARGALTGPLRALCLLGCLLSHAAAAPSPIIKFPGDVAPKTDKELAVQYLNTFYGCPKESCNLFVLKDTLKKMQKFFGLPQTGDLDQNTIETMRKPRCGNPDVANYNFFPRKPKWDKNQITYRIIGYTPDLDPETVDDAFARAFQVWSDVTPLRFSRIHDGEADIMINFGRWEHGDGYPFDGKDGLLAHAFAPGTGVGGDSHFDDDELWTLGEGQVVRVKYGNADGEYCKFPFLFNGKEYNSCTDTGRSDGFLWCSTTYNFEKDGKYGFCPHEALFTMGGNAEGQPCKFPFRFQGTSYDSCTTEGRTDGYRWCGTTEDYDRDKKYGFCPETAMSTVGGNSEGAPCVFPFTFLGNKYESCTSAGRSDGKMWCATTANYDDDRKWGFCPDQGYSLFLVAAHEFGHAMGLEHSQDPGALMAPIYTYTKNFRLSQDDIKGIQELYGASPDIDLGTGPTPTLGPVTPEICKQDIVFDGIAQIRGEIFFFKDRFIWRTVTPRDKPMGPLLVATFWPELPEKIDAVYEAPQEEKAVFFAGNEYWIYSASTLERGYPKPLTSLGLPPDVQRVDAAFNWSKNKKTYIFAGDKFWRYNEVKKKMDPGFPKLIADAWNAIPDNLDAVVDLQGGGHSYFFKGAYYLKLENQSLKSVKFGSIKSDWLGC
Outline: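 Gelatinase A (MMP-2) with synthetic substrate and inhibitor in sodium borate (50 mmol/l, pH 8.5), incubated 30 min at 37 °C. Then 0.03% TNBS added for a further 20 min and absorbance read at 450 nm.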

HL-60 = assay: Antiproliferative activity against human HL60 cells after 48 hrs by MTT assay; assay type: functional, cell-based; details: HL-60, 48 h
Outline: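 HL-60 cells kept in RPMI1640 with 10% FBS at 37 °C, 5% CO2. Seeded 10,000 cells per well, grown 4 h, then exposed to 1600, 800, 400, 200 or 100 µg/ml for 48 h. Added 0.5% MTT, incubated 4 h, dissolved formazan in DMSO and read OD at 570 nm. Mean and SE of five independent experiments.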

| SMILES | IC50 (Aminopeptidase N) | IC50 [1] | IC50 (HL-60) |
| --- | --- | --- | --- |
| CCCCCCCCCCCCNC(=O)C[C@@H](NC(=O)/C=C/c1ccccc1)C(=O)NO | 438 µM | > 1000 µM | – |
| CC(C)C[C@H](NC(=O)[C@@H](O)[C@H](N)Cc1ccccc1)C(=O)O [UBENIMEX] | – | – | 920 µM |
| CCCCNC(=O)C[C@@H](NC(=O)/C=C/c1ccccc1)C(=O)O | 190 µM | – | – |
| CCCCCNC(=O)C[C@@H](NC(=O)/C=C/c1ccccc1)C(=O)NO | 17.4 µM | 197 µM | – |
| CCCCCNC(=O)C[C@@H](NC(=O)/C=C/c1ccccc1)C(=O)O | 204 µM | – | – |
| CC(C)NC(=O)C[C@@H](NC(=O)/C=C/c1ccccc1)C(=O)O | 2200 µM | – | – |
| CCCCCCCCCCCCNC(=O)C[C@@H](NC(=O)/C=C/c1ccccc1)C(=O)O | 962 µM | – | – |
| O=C(/C=C/c1ccccc1)N[C@H](CC(=O)Nc1cccc(Cl)c1)C(=O)O | 719 µM | – | – |
| O=C(/C=C/c1ccccc1)N[C@H](CC(=O)Nc1ccc([N+](=O)[O-])cc1)C(=O)O | 273 µM | – | – |
| CCCCCCNC(=O)C[C@@H](NC(=O)/C=C/c1ccccc1)C(=O)NO | 18.1 µM | 179 µM | – |
| CCCCCCCCNC(=O)C[C@@H](NC(=O)/C=C/c1ccccc1)C(=O)NO | 18.5 µM | – | – |
| O=C(/C=C/c1ccccc1)N[C@H](CC(=O)Nc1cccc(Cl)c1)C(=O)NO | 1210 µM | > 1000 µM | – |
| CCCNC(=O)C[C@@H](NC(=O)/C=C/c1ccccc1)C(=O)NO | 36 µM | 131 µM | – |
| O=C(/C=C/c1ccccc1)N[C@H](CC(=O)Nc1ccc(Cl)cc1)C(=O)O | 349 µM | – | – |
| O=C(/C=C/c1ccccc1)N[C@H](CC(=O)Nc1ccccc1)C(=O)O | 232 µM | > 1000 µM | – |
| CCCCCCCCNC(=O)C[C@@H](NC(=O)/C=C/c1ccccc1)C(=O)O | 232 µM | > 1000 µM | – |
| CCCCNC(=O)C[C@@H](NC(=O)/C=C/c1ccccc1)C(=O)NO | 11.1 µM | 232 µM | 780 µM |

Further molecules by falling IC50 (Aminopeptidase N), results first:

| IC50 (Aminopeptidase N) | IC50 [1] | IC50 (HL-60) | SMILES |
| --- | --- | --- | --- |
| 9110 µM | – | – | CCCNC(=O)C[C@@H](NC(=O)/C=C/c1ccccc1)C(=O)O |
| 2050 µM | – | – | O=C(/C=C/c1ccccc1)N[C@H](CC(=O)Nc1cccc2ccccc12)C(=O)NO |
| 1780 µM | > 1000 µM | – | O=C(/C=C/c1ccccc1)N[C@H](CC(=O)Nc1cccc([N+](=O)[O-])c1)C(=O)O |
| 1440 µM | > 1000 µM | – | O=C(/C=C/c1ccccc1)N[C@H](CC(=O)Nc1cccc([N+](=O)[O-])c1)C(=O)NO |
| 739 µM | > 1000 µM | – | O=C(/C=C/c1ccccc1)N[C@H](CC(=O)Nc1cccc2ccccc12)C(=O)O |
| 263 µM | – | – | O=C(/C=C/c1ccccc1)N[C@H](CC(=O)Nc1ccccc1Cl)C(=O)O |
| 207 µM | – | – | O=C(/C=C/c1ccccc1)N[C@H](CC(=O)NCc1ccccc1)C(=O)O |
| 192 µM | 197 µM | – | O=C(/C=C/c1ccccc1)N[C@H](CC(=O)Nc1ccc(Cl)cc1)C(=O)NO |
| 189 µM | – | – | O=C(/C=C/c1ccccc1)N[C@H](CC(=O)Nc1ccc([N+](=O)[O-])cc1)C(=O)NO |
| 115 µM | – | – | O=C(/C=C/c1ccccc1)N[C@H](CC(=O)Nc1ccccc1)C(=O)NO |
| 86.6 µM | > 1000 µM | – | O=C(/C=C/c1ccccc1)N[C@H](CC(=O)Nc1ccccc1Cl)C(=O)NO |
| 65.9 µM | – | – | CC(C)NC(=O)C[C@@H](NC(=O)/C=C/c1ccccc1)C(=O)NO |
| 65.1 µM | – | – | O=C(/C=C/c1ccccc1)N[C@H](CC(=O)NCc1ccccc1)C(=O)NO |
